Source: ChEMBL document CHEMBL4765486, “Novel Nonsecosteroidal Vitamin D Receptor Modulator Combined with Gemcitabine Enhances Pancreatic Cancer Therapy through Remodeling of the Tumor Microenvironment” (J Med Chem, 2021)
The source made the active and inactive calls.

Tests used:
[1] = Cytotoxicity against rat LTC-14 cells assessed as reduction in cell proliferation incubated for 24 hrs by MTT assay; format: cell-based; details: LTC-14, 24 h
LTC-14 [2] = assay: Inhibition of rat LTC-14 cell activation assessed decrease in TGF-beta1 induced Colla1 mRNA expression at 0.5 uM incubated for 24 hrs by q-PCR analysis; format: functional
In short: (§1)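 Immortalized rat PSC line LTC-14, about 1×10^5 cells per well, was grown 24 h at 37 °C in 5% CO2. Cells then received compound (0.5 μM) plus TGF-β1 for 24 h; TGF-β1 is stated as 0.5 ng/mL in the text and 5 ng/mL in the methods. Col1a1 and Acta2 mRNA were measured by RT-qPCR. Mean ± SD versus TGF-β1 alone.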

LTC-14 [3] = assay: Inhibition of rat LTC-14 cells activation assessed decrease in TGF-beta1 induced collagen 1 protein expression at 0.5 uM incubated for 24 hrs by Western blot analysis; format: functional, cell-based
In short: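 LTC-14 cells were treated for 24 h with compound (0.5 μM) plus TGF-β1 (0.5 ng/mL in the text, 5 ng/mL in the methods). Lysates were run on 10% SDS-PAGE, transferred to PVDF and probed with rabbit anti-collagen I, with β-actin as reference. Bands were quantified by densitometry versus TGF-β1 alone.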

LTC-14 [4] = assay: Inhibition of rat LTC-14 cells activation assessed decrease in TGF-beta1 induced Acta2 mRNA expression at 0.5 uM incubated for 24 hrs by q-PCR analysis; format: functional, cell-based; in short: as §1
[5] = target: T1, Vitamin D3 receptor (Homo sapiens) (UniProt P11473); assay: Binding affinity to VDR (unknown origin) at 1 uM by fluorescence polarization assay relative to calcipotriol
T1 sequence (whole entry): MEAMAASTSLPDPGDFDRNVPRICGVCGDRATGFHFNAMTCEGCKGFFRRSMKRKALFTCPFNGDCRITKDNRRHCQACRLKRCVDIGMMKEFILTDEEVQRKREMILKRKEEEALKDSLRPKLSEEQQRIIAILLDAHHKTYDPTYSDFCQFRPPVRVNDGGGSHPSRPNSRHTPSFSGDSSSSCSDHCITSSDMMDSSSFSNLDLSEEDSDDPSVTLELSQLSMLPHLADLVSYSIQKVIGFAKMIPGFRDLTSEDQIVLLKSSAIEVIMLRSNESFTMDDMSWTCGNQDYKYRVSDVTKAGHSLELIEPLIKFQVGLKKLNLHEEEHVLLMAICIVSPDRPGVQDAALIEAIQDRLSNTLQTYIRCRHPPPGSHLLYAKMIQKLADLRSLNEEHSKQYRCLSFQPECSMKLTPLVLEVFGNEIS
In short: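 PolarScreen VDR competitor fluorescence polarization assay with compounds at 1 μM in triplicate. Read-out used 535 nm excitation and 590 nm emission filters.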

| RBA ([5]; filed as agonist) | RBA [5] | Compound | IC50 [1] | inhibition (LTC-14 [2]) | inhibition (LTC-14 [3]) | inhibition (LTC-14 [4]) |
| --- | --- | --- | --- | --- | --- | --- |
| 48% | – | CCn1c(C(=O)NCCN(C)C)ccc1C(CC)(CC)c1ccc(OCCC(C)(C)O)c(C)c1 | > 10 µM | Active | Active | Active |
| 75% | – | CCN(CC)CCCNC(=O)c1ccc(C(CC)(CC)c2ccc(OCC(O)c3ccccc3)c(C)c2)n1CC (stereo not given) | > 10 µM | Active | Active | Active |
| – | 24% | CCN(CC)CCCNC(=O)c1cc(C(CC)(CC)c2ccc(OCCCC(C)(C)O)c(C)c2)cn1CC | > 10 µM | Active | Active | Active |
| – | 36% | CCn1cc(C(CC)(CC)c2ccc(OCC(C)O)c(C)c2)cc1C(=O)NCCN1CCOCC1 (stereo not given) | > 10 µM | Active | Active | Active |
| 70% | – | CCn1cc(C(CC)(CC)c2ccc(OCC(C)O)c(C)c2)cc1C(=O)NCCN(C)C (stereo not given) | > 10 µM | Active | Active | Active |
| 60% | – | CCn1cc(C(CC)(CC)c2ccc(OCC(C)O)c(C)c2)cc1C(=O)NCC1CCCO1 (stereo not given) | > 10 µM | Active | Active | Active |
| 63% | – | CCn1c(C(=O)NCCCN2CCOCC2)ccc1C(CC)(CC)c1ccc(OCCC(C)(C)O)c(C)c1 | > 10 µM | Active | Active | Active |
| – | 31% | CCN(CC)CCNC(=O)c1cc(C(CC)(CC)c2ccc(OCCCC(O)(CC)CC)c(C)c2)cn1CC | > 10 µM | Active | Active | Active |
| – | inactive | CCN(CC)CCCNC(=O)c1cc(C(CC)(CC)c2ccc(OCCCCCC(C)(C)O)c(C)c2)cn1CC | > 10 µM | Active | Active | Active |
| – | 33% | CCN(CC)CCCNC(=O)c1ccc(C(CC)(CC)c2ccc(OCCCC(C)(C)O)c(C)c2)n1CC | > 10 µM | Active | Active | Active |
| – | inactive | CCN(CC)CCCNC(=O)c1ccc(C(CC)(CC)c2ccc(OCCCCC(O)(CC)CC)c(C)c2)n1CC | > 10 µM | Active | Active | Active |
| 64% | – | CCC(O)COc1ccc(C(CC)(CC)c2cc(C(=O)NCCCN(CC)CC)n(CC)c2)cc1C (stereo not given) | > 10 µM | Active | Active | Active |
| 51% | – | CCN(CC)CCCNC(=O)c1cc(C(CC)(CC)c2ccc(OCCC(O)(CC)CC)c(C)c2)cn1CC | > 10 µM | Active | Active | Active |
| 46% | – | CCN(CC)CCCNC(=O)c1cc(C(CC)(CC)c2ccc(OCCCC(O)(CC)CC)c(C)c2)cn1CC | > 10 µM | Active | Active | Active |
| – | inactive | CCN(CC)CCNC(=O)c1cc(C(CC)(CC)c2ccc(OCC(C)O)c(C)c2)cn1CC (stereo not given) | > 10 µM | Active | Active | Active |
| – | 20% | CCN(CC)CCCNC(=O)c1ccc(C(CC)(CC)c2ccc(OCCCCCC(C)(C)O)c(C)c2)n1CC | > 10 µM | Active | Active | Active |
| – | 28% | CCC(O)COc1ccc(C(CC)(CC)c2ccc(C(=O)NCCCN(CC)CC)n2CC)cc1C (stereo not given) | > 10 µM | Active | Active | Active |
